Assay results published in ChEMBL document CHEMBL5634206, “Chiral hydroxymethyl-1H,3H-pyrrolo[1,2-c]thiazoles: the search for selective p53-activating agents for colorectal cancer therapy” (RSC Med Chem, 2024).

Tests used:
HCT-116 [1] = assay: Antiproliferative activity against wildtype p53 expressing human HCT-116 cells assessed as inhibition of cell growth incubated for 48 hrs by SRB assay; assay type: functional, cell-based
Procedure, shortened: (§1)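 Isogenic HCT116 p53+/+ and p53−/− pair from B. Vogelstein, grown as monolayers in RPMI-1640 with 2 mM L-glutamine and 10% heat-inactivated FBS at 37 °C, 5% CO2. Cells seeded at 5 × 10^3 per well for 24 h, then given serial dilutions from 0.2 to 50 μM for 48 h. IC50 read by sulforhodamine B staining.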

HCT-116 [2] = assay: Antiproliferative activity against human HCT-116 cells expressing p53-/- assessed as inhibition of cell growth incubated for 48 hrs by SRB assay; assay type: functional, cell-based; procedure, shortened: as §1
MDA-MB-231 = assay: Antiproliferative activity against human MDA-MB-231 cells assessed as inhibition of cell growth incubated for 48 hrs by SRB assay; assay type: functional, cell-based; details: MDA-MB-231, 48 h
Procedure, shortened: (§2)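 MDA-MB-231 and PANC-1 cells grown in high-glucose DMEM (4.5 g L−1) with L-glutamine, sodium pyruvate and 10% heat-inactivated FBS at 37 °C, 5% CO2. After seeding 5 × 10^3 cells per well for 24 h, cells received serial dilutions of 0.2–50 μM for 48 h. IC50 by SRB. Mean ± SD of 3 independent experiments.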

PANC-1 = assay: Antiproliferative activity against human PANC-1 cells assessed as inhibition of cell growth incubated for 48 hrs by SRB assay; assay type: functional, cell-based; details: PANC-1, 48 h; procedure, shortened: as §2
A-375 = assay: Antiproliferative activity against human A-375 cells assessed as inhibition of cell growth incubated for 48 hrs by SRB assay; assay type: functional, cell-based; details: A-375, 48 h
Procedure, shortened: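 A375 melanoma cells grown as monolayers in RPMI-1640 with 2 mM L-glutamine and 10% heat-inactivated FBS at 37 °C, 5% CO2. Seeded at 5 × 10^3 cells per well for 24 h, then exposed to serial dilutions (0.2–50 μM) for 48 h. IC50 determined by SRB. Mean ± SD of 3 independent experiments.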

HCT-116 [3] = assay: Potency index, ratio of test compound IC50 to MANIO IC50 for antiproliferative activity against wildtype p53 expressing human HCT-116 cells assessed as inhibition of cell growth incubated for 48 hrs by SRB assay
[4] = Selectivity ratio of IC50 for antiproliferative activity against human HCT-116 cells expressing p53-/- to IC50 for antiproliferative activity against wildtype p53 expressing human HCT-116 cells; assay type: functional
[5] = Homo sapiens, HCT-116, 48 h, read-out: IC50

| SMILES | IC50 (HCT-116 [1]; [5]) [µM] | IC50 (HCT-116 [2]; [5]) [µM] | IC50 (HCT-116 [1]; hct-116) | IC50 (HCT-116 [2]; hct-116) | IC50 (MDA-MB-231) [µM] | IC50 (PANC-1) [µM] | IC50 (A-375) [µM] | Ratio IC50 (HCT-116 [3]) | Ratio IC50 [4] |
| --- | --- | --- | --- | --- | --- | --- | --- | --- | --- |
| Cc1c(CO)c(CO)c2n1[C@@H](C)SC2 | 33.3 | 46.2 | – | – | – | – | – | – | – |
| Cc1c(CO)c(CO)c2n1[C@@H](c1ccccc1)SC2 | 5.11 | 51.8 | – | – | > 50 | 33.1 | 14.5 | 5 | – |
| Cc1c(CO)c(CO)c2n1[C@H](c1ccccc1)SC2 | – | 48.2 | – | – | > 50 | 42.1 | 13.2 | – | ~50 |
| Cc1c(CO)c(CO)c2n1[C@@H](c1ccc(O)cc1)SC2 | 16.6 | > 50 | – | – | – | – | – | – | – |
| Cc1c(CO)cc2n1CSC2 | 28.3 | > 50 | – | – | – | – | – | – | – |
| Cc1cc(CO)c2n1[C@H](c1ccccc1)SC2 | 0.14 | 18.1 | – | – | > 50 | > 50 | > 50 | – | 129 |
| Cc1c(CO)cc2n1[C@@H](c1ccccc1)SC2 | 6.68 | > 50 | – | – | > 50 | > 50 | 39.5 | – | – |
| Cc1c(CO)c(CO)c2n1[C@@H](c1ccc(F)cc1)SC2 | 4.43 | 32.5 | – | – | > 50 | 20.2 | 36.1 | – | – |
| COc1cc([C@H]2SCc3c(CO)c(CO)c(C)n32)cc(OC)c1OC | > 50 | > 50 | – | – | – | – | – | – | – |

The next lines start with results.

| IC50 (HCT-116 [1]; [5]) [µM] | IC50 (HCT-116 [2]; [5]) [µM] | IC50 (HCT-116 [1]; hct-116) | IC50 (HCT-116 [2]; hct-116) | IC50 (MDA-MB-231) [µM] | IC50 (PANC-1) [µM] | IC50 (A-375) [µM] | SMILES | Ratio IC50 (HCT-116 [3]) | Ratio IC50 [4] |
| --- | --- | --- | --- | --- | --- | --- | --- | --- | --- |
| – | – | Not Determined(Insoluble) | Not Determined(Insoluble) | – | – | – | Cc1c(CO)c(CO)c2n1[C@@H](c1cccc3ccccc13)SC2 | – | – |
| 4.61 | > 50 | – | – | > 50 | > 50 | > 50 | COc1ccc([C@H]2SCc3c(CO)c(CO)c(C)n32)cc1 | – | – |
| > 15 | > 50 | – | – | – | – | – | Cc1c(CO)c(CO)c2n1[C@@H](c1ccccc1)S(=O)(=O)C2 | – | – |
| 20.3 | > 50 | – | – | – | – | – | OCc1cn2c(c1CO)CS[C@@H]2c1ccccc1 | – | – |
| 24.3 | 22.2 | – | – | – | – | – | Cc1c(CO)c(CO)c2n1[C@H](c1ccccc1)SC2(C)C | – | – |
| 31.4 | 42.7 | – | – | – | – | – | Cc1c(CO)c(CO)c2n1[C@H](C)SC2 | – | – |
| 0.99 | 4.33 | – | – | 24.1 | 35 | 11.8 | Cc1c(CO)cc2n1[C@H](c1ccccc1)SC2 | – | – |
| 29.3 | > 50 | – | – | – | – | – | Cc1cc(CO)c2n1[C@@H](c1ccccc1)SC2 | – | – |
| 16.3 | 29.1 | – | – | – | – | – | Cc1c(CO)c(CO)c2n1[C@@H](Cc1ccccc1)SC2 | – | – |
| 1.47 | 23.5 | – | – | 16.6 | > 50 | 22.8 | COc1ccc([C@@H]2SCc3c(CO)c(CO)c(C)n32)cc1 | – | – |
| 7.5 | > 50 | – | – | > 50 | 17.4 | 24.4 | Cc1c(CO)c(CO)c2n1[C@@H](c1cccc3cccnc13)SC2 | – | – |
| > 50 | > 50 | – | – | – | – | – | OCc1nn2c(c1CO)CSC2 | – | – |
